CSN deneddyl inh – inhibitors of human CSN-mediated cullin deneddylation; Q92905; Purified CSN, SCF-Nedd8-OG deneddylation, fluorescence polarization; 360,000 tested, 0.38% active; inhibition, % at 12.5 µM;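 active = pattern-corrected inhibition above about 35%, with an unprinted fluorescence ratio check between 0.5 and 1.5, limit read from the data, passing the limit was not always enough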
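Material: human Csn5 produced in HEK293T cells; Input: enzyme 0.24 nM; Reagent: SCFSkp2-Nedd8OG substrate at 10 nM final; Dosing: 12.5 µM compound; Incubation: 90 min reaction at room temperature; Detection: fluorescence polarization of the substrate; Evaluation: % inhibition of substrate cleavage by Csn5; Control set: substrate-only high control, full reaction low control.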
rCAG binder – molecules binding r(CAG) RNA repeats | r(CAG) RNA repeat, TO-PRO-1 dye displacement fluorescence | AID 651821 | inhibition, % at 3 µM | 370,000 tested, 1.3% active;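 active = inhibition above the plate cutoff, the mean of all test compounds on that plate plus 3 SD, cut at about 35% in these data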;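 also: higher means more dye released from RNA so lower well fluorescence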
MBD2 DNA inh – blocks human MBD2 binding to methylated DNA | Q9UBB5 | inhibition, % at 4.4 µM | TR-FRET, MBD2 binding to methylated oligonucleotide | 370,000 tested, 0.31% active; in the data active = inhibition above about 13%
UHRF1 binding – blocks human UHRF1 binding to methylated DNA. AID 687016. inhibition, % at 4.4 µM. 370,000 tested, 0.75% active. UHRF1 binding to methylated oligo, TR-FRET; in the data active = inhibition above about 21%;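 also: UHRF1 SRA domain binding a hemimethylated CpG hairpin DNA probe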
ATG4B inhibitor – ATG4B (human) cysteine protease inhibition; Q9Y4P1; ATG4B cleavage of LC3-PLA2, NBD-HPC fluorescence, 1 h; inhibition, % at 8.33 µM; 340,000 tested, 0.51% active; AID 504462; in the data active = inhibition above about 40%
Target sequence (Q9Y4P1 whole entry, looked up): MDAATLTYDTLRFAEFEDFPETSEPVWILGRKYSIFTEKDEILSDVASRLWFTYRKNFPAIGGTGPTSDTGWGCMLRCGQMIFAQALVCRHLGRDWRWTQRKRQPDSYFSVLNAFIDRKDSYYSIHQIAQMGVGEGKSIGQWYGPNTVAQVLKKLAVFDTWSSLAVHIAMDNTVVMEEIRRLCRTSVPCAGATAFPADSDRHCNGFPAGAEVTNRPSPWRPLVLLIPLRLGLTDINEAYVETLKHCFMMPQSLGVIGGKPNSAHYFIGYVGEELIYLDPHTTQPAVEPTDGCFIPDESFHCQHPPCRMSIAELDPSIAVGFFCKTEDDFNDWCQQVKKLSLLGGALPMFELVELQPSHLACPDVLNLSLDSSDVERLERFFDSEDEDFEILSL
LEDGF integ inh – blocks HIV-1 LEDGF/p75-dependent DNA integration; TR-FRET IN-LEDGF/p75 DNA integration, Eu/Cy5; inhibition, % at 3.7 µM; 370,000 tested, 0.64% active; AID 743269;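 active = inhibition above the screen-wide mean plus 3 SD, cut at about 13% in these data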;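 also: signal is the Cy5 over europium emission ratio at 671 and 618 nm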
ATG4B confirm – ATG4B (human) inhibition, single-dose confirmed; 320 tested, 92% active; shares compounds with ATG4B inhibitor; AID 504757; ATG4B protease fluorescent substrate cleavage assay; inhibition, % at 8.33 µM; in the data active = inhibition above about 39%
PLA2 counter – PLA2 (human) inhibition in ATG4B counter-screen; shares compounds with ATG4B inhibitor; purified PLA2, NBD-C6-HPC fluorescence, 45 min; inhibition, % at 8.33 µM; 1,600 tested, 66% active; AID 588402; in the data active = inhibition above about 50%
Target sequence (P04054 whole entry, looked up): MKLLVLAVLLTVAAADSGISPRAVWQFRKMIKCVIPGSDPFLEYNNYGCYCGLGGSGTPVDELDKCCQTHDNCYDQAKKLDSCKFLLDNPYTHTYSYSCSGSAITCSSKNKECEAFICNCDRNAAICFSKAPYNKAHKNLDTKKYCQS
Hits are given with their value; – = inactive; · = not tested or not shown. Shown are actives, neighbours in structure and some others; about 3.1% of the full set was active somewhere.

SMILES | CSN deneddyl inh | rCAG binder | MBD2 DNA inh | UHRF1 binding | ATG4B inhibitor | LEDGF integ inh | PLA2 counter | others
CC1=CC(C)(C)N2C(=O)C3(NCCc4c3[nH]c3ccccc43)c3cc(C)cc1c32 (stereo unspecified) | – | – | – | – | 58 | – | 69
CC1(C)C2CCC1(C)C1(C2)NC(=O)c2ccccc2O1 (stereo unspecified) | – | – | – | – | 45 | – | – | ATG4B confirm=70
O=C(c1cc(Cl)cc(Cl)c1)N1CCC(Oc2cccnc2)CC1 | · | – | – | – | · | – | ·
O=C(COC(=O)c1ccc(NS(=O)(=O)c2cccs2)cc1)NCc1ccco1 | – | · | · | · | – | · | ·
Cc1ccc(NC(=O)CN2C(=O)CCSc3ccccc32)cc1C | · | – | – | – | · | – | ·
Cc1ccc(-c2cc(-c3ccccc3[N+](=O)[O-])[nH]n2)c(O)c1 | – | – | – | – | 61 | – | 75
O=C1Nc2ccccc2S/C1=C/NCc1ccccc1Cl | – | – | – | – | 55 | – | 61
CCCCn1c(SCC(=O)Nc2cc(C)[nH]n2)nc2ccsc2c1=O | – | – | – | – | 45 | – | – | ATG4B confirm=56
COc1c(Cl)cc(Cl)cc1CNc1ccc(S(N)(=O)=O)cc1 | – | – | – | – | 82 | – | 85
O=C(O)Cc1sc(NC2CCCCC2)nc1-c1ccc(Cl)cc1 | 65 | – | – | – | 54 | – | – | ATG4B confirm=65
CNC(=O)[C@@H]1CC=C[C@@H]2CCN(c3ccccc3)C(=O)[C@@H]21 | · | · | – | – | · | – | ·
CCCc1nc(SCC(=O)N2c3ccccc3CC2C)c2c(C)c(C)sc2n1 (stereo unspecified) | – | – | – | – | 69 | – | 81
N/C(=N/O)c1ccccc1N1CCC(Cc2ccccc2)CC1 | – | – | – | – | 40 | – | 58
O=C(Cn1nnc(-c2ccc(S(=O)(=O)N3CCCC3)cc2)n1)Nc1ccccc1-n1cccc1 | – | – | – | – | 54 | – | 62
CC(C)NC(=O)CCCn1cc([N+](=O)[O-])cn1 | – | – | – | – | – | – | ·
Cc1ccc2[nH]c3c(NCc4ccccc4)ncnc3c2c1 | · | – | – | – | 50 | – | 60
COC(=O)C(Cc1ccc(OC(=O)c2ccccc2C)cc1)N1Cc2ccccc2C1=O (stereo unspecified) | – | – | – | – | 72 | – | 76
COc1cc(/C=C2\C(=N)N3N=C(S(C)(=O)=O)SC3=NC2=O)ccc1OCCOc1ccc(C)cc1 | – | – | – | – | – | – | ·
O=C(COC(=O)c1cccc(S(=O)(=O)NCc2ccccc2)c1)c1ccccc1 | – | – | – | – | 47 | – | 55
CN(Cc1ccccc1F)C(=O)C1CCC(CNS(=O)(=O)c2cccc3cccnc23)CC1 (stereo unspecified) | · | – | – | – | · | – | ·
CCOc1cc(/C=N/N=C2/NC(=O)C(CC(=O)O)S2)ccc1OCc1ccc(Cl)cc1Cl (stereo unspecified) | – | · | · | · | – | · | ·
O=C(CCSCc1cccc(Cl)c1)NCCC1=CCCCC1 | – | – | – | – | 46 | – | –
COCC(=O)Nc1nc(-c2ccccc2)c(C)s1 | – | – | – | – | – | – | ·
Cc1ccccc1-n1c(SCC(=O)O)nc2sc3c(c2c1=O)CCCC3 | – | – | – | – | – | – | ·
CCCCOc1ccc(C(=O)NC2CCCCN(CC)C2=O)cc1 (stereo unspecified) | · | – | – | – | · | – | ·
SMILES | CSN deneddyl inh | rCAG binder | MBD2 DNA inh | UHRF1 binding | ATG4B inhibitor | LEDGF integ inh | PLA2 counter | others
CC(C)(C)c1ccc2c(c1)C(=O)c1ccccc1C2=O | – | – | – | – | 45 | – | – | ATG4B confirm=67
Cc1ccccc1NC(=S)N1CCCN(Cc2ccc(F)cc2)C1 | – | – | – | – | – | – | ·
COc1ccc(CNc2ncnc3c2[nH]c2ccccc23)cc1 | – | – | – | – | 47 | – | 71
Cc1ccc(C(=O)c2cnc3ccccc3c2-c2ccccc2)cc1 | – | – | – | – | 69 | – | 82
Cc1ccc(S(=O)(=O)N/N=C\c2cn(-c3ccccc3)nc2-c2ccccc2)cc1 | – | – | – | – | – | – | ·
O=C(c1cc(Cl)cc(Cl)c1)N1CC[C@H]2[C@H](CCCN2Cc2cc(F)cc(F)c2)C1 | · | – | – | – | · | – | ·
Cc1ccc2nc(N/N=C/c3ccccc3F)nc(-c3ccccc3)c2c1 | – | – | – | – | 46 | – | – | ATG4B confirm=75
Cc1c(Cl)cccc1NC(=S)N1CCCN(Cc2ccc(F)cc2)C1 | – | – | – | – | 52 | – | 55
CCCCn1c(NC(=O)CC)c(C#N)c2nc3ccccc3nc21 | – | – | – | – | – | – | ·
CC(C)c1ccc(NC2CCCN(C(=O)c3ccco3)C2)cc1 (stereo unspecified) | – | – | – | – | 54 | – | 53
NC(=O)C1CCN(c2nc(-c3cccs3)cs2)CC1 | – | · | · | · | 45 | · | 54
Cc1ccccc1-c1cccc2c3c([nH]c12)[C@@H]1C[C@H]2[C@@H](CN1CC3)[C@H](C)ON2C | · | – | – | – | · | – | ·
O=C(CN1C(=O)c2ccccc2C1=O)NCc1ccccn1 | – | – | – | – | – | – | ·
Cc1nc(NC(=O)c2ccccc2)sc1-c1csc(NCc2ccccc2)n1 | – | – | – | – | 45 | – | 66
c1ccc(-c2nnc3n2N=C(c2ccc4ccccc4c2)CS3)cc1 | · | – | – | – | · | – | ·
O=C(c1ccc(Cl)cc1)c1oc2ccccc2c1CS(=O)(=O)c1ccccc1 | – | – | – | – | 43 | – | –
COc1ccccc1-c1nnc2sc(COc3ccc(Cl)cc3Cl)nn12 | – | – | – | – | – | – | ·
Cc1cc(C)cc(-n2c(C)cc(/C=C3\C(=N)N4N=C(CC(C)C)SC4=NC3=O)c2C)c1 | – | – | – | – | 44 | – | – | ATG4B confirm=46
Cc1nc2ccc(S(=O)(=O)NCC(=O)NCc3ccc(F)cc3)cc2s1 | · | – | – | – | · | – | ·
O=C(N/N=C1\CC(c2ccccc2)Oc2ccccc21)c1ccc(O)cc1 (stereo unspecified) | – | – | – | – | 43 | – | 55
COc1cc(C=O)ccc1OCc1ccccc1Br | – | – | – | – | 53 | – | 52

Compound activity: PubChem BioAssay, several laboratories
